MT stabilizer: microtubule stabilization, imaging screen. HeLa tubulin immunostaining HCS, 24 h; share of cells brighter than vehicle mean+2SD. % tubulin-high responders, % at 10 µM. 200,000 compounds, 0.83% hits. AID 2205;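 active = plate Z-score above 3 for both tubulin-high and condensed-nucleus cell shares, with cell loss under 80%, at 10 µM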;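 note: anti alpha tubulin signal scored within the nucleus-defined area of each cell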
b-catenin transl: beta-catenin nuclear translocation modulation; HeLa beta-catenin nuclear translocation, immunofluorescence imaging; AID 1665; nuclear translocation activity, % at 5 µM; 190,000 compounds, 0.3% hits;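 active = nuclear translocation activity above 50% at 5 µM, with a well cell count of 50 or more; inconclusive = wells under 50 cells across six images, flagged as toxic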;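 note: per-cell ratio of nuclear to cytoplasmic median beta-catenin stain intensity; plate controls were DMSO negative control for no effect and GSK-3 inhibitor IX positive control for full effect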
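test system = HeLa cells, endogenous beta-catenin | dosing = single 5 µM dose plus 0.02–20 µM confirmation series | times = compound treatment 24 h, 37°C, 5% CO2 | technique = beta-catenin immunofluorescence imaging with DAPI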
Cl transport mod: modulators of human KCC2 chloride dependent transport | B-score of Tl+ flux slope (higher = more flux/activation; lower = inhibition) at 10 µM | AID 1456 | Q9H2X9 | 190,000 compounds, 2.2% hits | KCC2 cells, thallium flux FluoZin-2 fluorescence;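 active = thallium flux slope and its plate-corrected score both differing from the plate sample mean at a set confidence after two filtering rounds, in either direction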;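 note: slope of fluorescence scaled to starting intensity during 10 to 20 s after thallium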
DTT redox prof: compounds producing H2O2 with reducing agent – biochemical, NIH compound library profiling, artefact control for MLSCN library redox annotation, primary screen. DTT-dependent redox cycling H2O2, phenol red/HRP absorbance; 100% = 100 µM peroxide control, 0% = buffer. activation, % at 10 µM. 200,000 compounds, 0.03% hits;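 active = activation of at least 50% relative to the plate's high and low controls in the primary single-dose screen; inactive = activation below 50%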;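 note: compound incubated with DTT at 0.8 mM final as the reducing agent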
ROMK primary: human ROMK K+ channel modulation, primary screen; P48048; Tet-inducible ROMK, thallium flux fluorescence; actives lie on both sides; B-score at 10 µM; 130,000 compounds, 2% hits;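 active = signal ratio slope over the read window, or its plate-corrected B-score, at least 3 SD from the plate mean, either direction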;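 note: B-score of the F/F0 ratio slope over 7 to 12 s after thallium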
KCC2 sec1: confirmation of human KCC2 transport modulators. shares compounds with Cl transport mod. HEK293-KCC2, thallium flux, FluoZin2 fluorescence; stronger effect = higher value. normalised thallium flux (F/F0 slope) at 10 µM. 3,700 compounds, 15% hits. AID 1713;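 active = thallium flux slope above the same plate's solvent-only control mean plus 3 SD; inconclusive = the two replicate wells disagree; inactive = no significant difference from solvent-only control wells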
KCC2 bumet counter: thallium flux persisting under bumetanide in KCC2 cells, counter-screen secondary assay; HEK293-KCC2 + bumetanide/ouabain, thallium flux FluoZin2; stronger effect = higher value; 3,700 compounds, 49% hits; normalized thallium flux at 10 µM; shares compounds with Cl transport mod;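 active = thallium entry rate above the same plate's blocked-transporter control wells by more than 3 SD; inconclusive = the two repeat wells disagree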;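 note: raw slope of fluorescence over initial fluorescence between 10 and 20 s after thallium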
KCC2 secondary2: KCC2 (human) modulation, second secondary assay | shares compounds with Cl transport mod | HEK293-KCC2, thallium flux FluoZin2 fluorescence; actives lie on both sides; F/F0 rise rate, 10–20 s post-thallium | normalized thallium flux at 10 µM | 3,700 compounds, 23% hits | AID 1715;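 active = thallium flux slope more than 3 SD above or below the plate's solvent-only control mean, mostly below; inconclusive = the two repeat wells disagreed; inactive = no significant shift from solvent-only controls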;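 note: raw slope with 0.1% DMSO as baseline and bumetanide as block control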
HEK293 Tl flux: counter-screen for KCC2 modulators: effect in parental HEK293 cells; shares compounds with Cl transport mod; thallium flux rate (normalised fluorescence) at 10 µM; thallium flux FluoZin2, ouabain; baseline-ratio fluorescence slope, 10–20 s after thallium; AID 1716; 3,700 compounds, 46% hits;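 active = thallium flux rate significantly above the same plate's solvent-only control wells, beyond their mean plus 3 SD; inconclusive = the two replicate wells gave conflicting results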
KCC2 ouabain: modulates human KCC2 on retest with ouabain. shares compounds with Cl transport mod. HEK293-KCC2, thallium flux FluoZin2 fluorescence; bidirectional: low = inhibitor, high = activator. raw Tl+ flux slope (below DMSO = inhibition, above = activation) at 10 µM. 3,700 compounds, 48% hits. AID 1717;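 active = thallium flux slope beyond 3 SD from same-plate DMSO control mean in most replicates, usually higher, sometimes lower; inconclusive = repeat tests gave conflicting results; inactive = no significant difference from controls in most replicates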;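 note: slope of initial-normalized fluorescence between seconds 10 and 20 after thallium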
HEK counter2: acts in parental HEK cells, second KCC2 counter-screen | shares compounds with Cl transport mod | HEK293 parental, thallium flux FluoZin-2 fluorescence slope | thallium flux slope at 10 µM | 3,700 compounds, 33% hits;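 active = thallium flux slope above the same plate's solvent-control mean plus 3 SD in both duplicate wells; inconclusive = duplicate wells that disagreed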;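 note: run without ouabain in cells lacking the KCC2 cotransporter; slope of fluorescence scaled to its starting value between 10 and 20 s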
Active calls of the source: *; ? = inconclusive; · = no result given. Compounds with a hit are over-represented: about 3.7% of the library has one in this group of screens.

SMILES	MT stabilizer	b-catenin transl	Cl transport mod	DTT redox prof	ROMK primary	KCC2 sec1	KCC2 bumet counter	KCC2 secondary2	HEK293 Tl flux	KCC2 ouabain	HEK counter2
O=C(Nc1cccc(Cl)c1)N1CCN(Cc2ccccc2)CC1	1.2	-1.7	-4.62*	-0.2	·	0.00724	0.00543	0.0298	0.00723	0.0294*	?
S=c1[nH]nc(CCc2ccccc2)n1-c1ccc(Cl)cc1	4.4	-4.9	1.01	5.1	1.27	·	·	·	·	·	·
O=c1cc(CN2CCN(c3cccc(C(F)(F)F)c3)CC2)nc2sccn12	·	0.3	-0.826	·	·	·	·	·	·	·	·
Cn1nc(-c2ccc(N3CCOCC3)c(NS(=O)(=O)c3ccc(Cl)cc3)c2)c2ccccc2c1=O	3.6	0.4	5.81*	1.4	·	0.00971	0.0059	0.0317	0.00828	0.0194	0.0107
Cc1ccc(C(=O)NNC(=O)CSc2nnc3c(n2)[nH]c2ccc(C)cc23)cc1	3.2	-0.6	5.39*	-1.8	-0.349	0.00647	0.00432	0.0315	0.00727	0.0185	0.0106
O=C(CSc1nc2ccccc2c(=O)n1-c1ccc(F)cc1)Nc1ccc(N2CCOCC2)cc1	11.2	-2.8	0.0348	0.5	·	·	·	·	·	·	·
Cc1ccccc1N1C(=O)C2ON(c3ccccc3)C(c3ccco3)C2C1=O (configuration not stated)	·	-2.1	0.706	·	·	·	·	·	·	·	·
O=C(Nc1ccc(F)cc1)c1ccccc1F	1.7	-0.5	-0.758	0.1	0.183	·	·	·	·	·	·
Cc1ccc(NC(=O)C(C)c2ccc([N+](=O)[O-])cc2)cc1Cl (configuration not stated)	2.1	-0.7	0.0015	0.6	·	·	·	·	·	·	·
Cn1nc([N+](=O)[O-])nc1Sc1cccc2cccnc12	1.7	-3.3	7.57*	0.3	1.03	0.00992	0.0233*	0.0298	0.0129*	0.0233	0.0102
CC(=O)C1=C(C)Nc2ncnn2C1c1cccc(OCc2ccccc2)c1 (configuration not stated)	4.2	-2.2	-3.44*	-0.4	·	0.00789	0.006	0.0323	0.00672	0.0181*	0.0101
Cc1ccc(C(=O)Nc2ccccc2C(=O)N2CCOCC2)cc1[N+](=O)[O-]	2.1	-0.2	6.86*	-0.1	·	0.00648	0.00398	0.0307	0.00721	0.0183	0.00955
CCOC(=O)C1CC(C)=C(C)CC1C(=O)O (configuration not stated)	·	-0.2	-0.208	·	·	·	·	·	·	·	·
C/C(=N\NC(=O)c1nc2ccccn2c1C)c1cc2ccccc2o1	12.0	-1.9	15.7*	-1.8	0.106	0.00643	0.0654*	0.0471*	0.0358*	0.0499*	0.0391*
CCCS(=O)(=O)N1CCC(C(=O)N2CCC(Cc3ccccc3)CC2)CC1	3.5	0.2	·	-2.9	0.653	0.00762	0.00664	0.0288	0.00751	0.0284*	0.0103
CC(=O)C1C(=O)CC(C)(O)C(C(C)=O)C1c1ccccc1 (configuration not stated)	5.7	-1.6	0.0808	-1.0	-0.285	·	·	·	·	·	·
O=[N+]([O-])c1ccc(NC(=S)NCCc2ccc(F)cc2)cc1	1.3	-1.3	-6.09*	0.4	·	0.00691	0.00378	0.0215*	0.00522*	0.0102*	0.008*
CC1CCN(c2ccc(NC(=S)NC(=O)c3ccc(-c4cccc([N+](=O)[O-])c4)o3)cc2)CC1	1.2	3.5	0.356	0.7	1.64	·	·	·	·	·	·
Cc1ccc(-c2cc(-c3n[nH]c(=S)n3C)c3ccccc3n2)cc1	5.0	-3.7	10.7*	-0.6	0.412	0.00915	0.0444*	0.0312	0.0122*	?	?
CCNC(=S)N/N=C(\C)c1ccc2ccccc2c1OC(F)F	1.4	-1.9	7.69*	-1.1	-0.00362	0.0121*	0.0625*	0.0371	0.0218*	0.0456*	0.0149*
N#Cc1cnn2ccc(-c3cc(N4CCOCC4)ccc3[N+](=O)[O-])nc12	2.6	1.0	0.71	-1.5	0.0302	·	·	·	·	·	·
CC(C)(C)c1ccc(COc2ccsc2C(=O)O)cc1	1.8	-1.3	-2.79*	-1.3	·	0.0104	0.00717	0.0294	0.00754	0.0194	?
COc1cccc(-c2nc(CS(=O)(=O)CC(=O)NCc3ccccc3)c(C)o2)c1	2.1	-0.2	-4.1*	-0.2	·	0.00874	0.00577	0.0365	0.00451	?	0.012
Cn1c(C(=O)OCC(=O)NCc2ccco2)cc2sccc21	2.5	8.8	-1.59	3.2	·	·	·	·	·	·	·
Cc1ccccc1NC(=O)c1ccc(Cl)c(NC(=O)c2cccnc2)c1	3.5	-0.4	·	0.5	0.375	·	·	·	·	·	·
SMILES	MT stabilizer	b-catenin transl	Cl transport mod	DTT redox prof	ROMK primary	KCC2 sec1	KCC2 bumet counter	KCC2 secondary2	HEK293 Tl flux	KCC2 ouabain	HEK counter2
Cc1ccc(S(=O)(=O)/C=C/c2ccccc2)cc1	2.3	-1.0	-0.12	0.0	·	·	·	·	·	·	·
Cc1ccc(C)c(S(=O)(=O)NC(C)C(=O)Nc2ccc(-c3nc4ccccc4s3)cc2)c1 (configuration not stated)	2.0	0.1	4.85*	-7.8	-0.0679	0.0171	0.00594*	0.0304	?	0.0175	0.0111
CCCCCCN1C(=O)C(O)=C(C(C)=O)C1c1ccc(Cl)cc1 (configuration not stated)	3.8	4.5	-3.3*	-0.2	·	0.00927	?	0.0298	0.00824	0.0141*	0.0112
O=C(NN=C(Cc1ccccc1)Cc1ccccc1)c1ccccc1O	3.4	-0.7	22.9*	-0.3	0.884	?	0.0624*	0.05*	0.0365*	0.049*	0.0314*
CCOC(=O)CNC(=O)C(Cc1ccccc1)NC(=O)OCc1ccccc1 (configuration not stated)	2.2	-2.1	-5.51*	0.9	-1.04	0.0063	0.00523	0.0251*	0.00697	?	0.0107
CCN(CC)C(=O)c1ccc2c(=O)n(CCOC)c(=S)[nH]c2c1	2.6	·	0.48	0.2	0.341	·	·	·	·	·	·
Cc1cccc(N=C2NN=C(c3ccccc3F)CS2)c1C	3.7	-0.9	10.7*	-0.3	1.04	0.0111	0.0126*	0.0371	0.0175*	0.0263*	?
CCOC(=O)C1CCCN(c2c(NCCCN(CC)c3ccccc3)c(=O)c2=O)C1 (configuration not stated)	4.3	-3.0	4.57*	2.5	-0.602	0.00916	0.00664	0.0292	0.00677	0.05	0.0102
COc1ccc(/C=C/C(=O)OCC(=O)NCCC2=CCCCC2)cc1S(=O)(=O)N1CCOCC1	2.9	-1.1	-0.342	-3.5	-0.433	·	·	·	·	·	·

Screens as filed in PubChem.
